Source: the EternaBench riboswitch data

Test system: MS2 coat protein
Assay: apparent Kd, MS2 coat protein; higher = weaker binding; RNA-MaP array; FMN 200 µM where present
In short: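 Green signal from SNAP-549-labelled MS2 coat protein was normalised to red-channel RNA signal and to the median Fmax of control clusters. The protein was titrated from 0.7 or 1.5 nM, doubling to 3 µM, without and then with constant ligand, over designs transcribed by stalled E. coli RNA polymerase on Illumina sequencing-chip clusters, in 100 mM Tris-HCl pH 7.5, 80 mM KCl, 4 mM MgCl2, BSA, DTT, yeast tRNA and Tween-20. The apparent Kd is the median of filtered per-cluster binding-curve fits.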

[1] = designed as: ON switch for flavin mononucleotide, no ligand
[2] = ligand present: flavin mononucleotide, designed as: ON switch for flavin mononucleotide
[3] = designed as: OFF switch for flavin mononucleotide, no ligand
[4] = ligand present: flavin mononucleotide, designed as: OFF switch for flavin mononucleotide

In the case of “UAGAAACAUGAGGAUCACCCAUGUGGGUUAAACACAGGAUAUCACGCCAAAAGAAAAGCGUGAGAAGGGUGACCGA”, the “apparent Kd” value [1] is reported as 0.0864 µM and the “apparent Kd” value [2] is reported as 0.717 µM.
For “GGCAGUCCGACACAGGAUAUGGGUAACGAAACAUGAGGAUCACCCAUGUGGAAACAUCGGGUUGCCUAGAAGGGUGGAAAGAUUG”, the “apparent Kd” value [1] was 0.117 µM and the “apparent Kd” value [2] was 0.0321 µM.
For “GCAGCUAUUAUUAUACAUGAGGAUCACCCAUGUUACAUGUGUAAGGAUAUUGAUGUUUAUAUAAUCAAGAAGGUACGAAGCUGC”, the “apparent Kd” value [1] was 0.0116 µM and the “apparent Kd” value [2] was 0.00715 µM.
With “UAUUGUUCCUGAGGAUAUCAGUUGUUUGCAUUAUGAGAAGGCAGUACAUGAGGAUCACCCAUGUUGGGAUUUGAUAGAAUGAUA” the “apparent Kd” value [1] was 0.185 µM and the “apparent Kd” value [2] was 0.195 µM.
“CAUGUGUAAGGAUAUGACAAUGGUAUCUUCGGAUACCAUUGUCAGAAGGUACAUGAGGAUCACCCAUGUAGAUC” was tested, and the “apparent Kd” value [3] was 0.055 µM and the “apparent Kd” value [4] was 0.24 µM.
For “GGGUCAACAUGAGGAUCACCCAUGUAGGAUAUCGCUAUUGUAAUCAUGAAACAUGAUUACAAUAGCGAGAAGGACAUAUGCUUU”, the “apparent Kd” value [3] was 0.0123 µM and the “apparent Kd” value [4] was 0.0254 µM.
In the case of “GACGCUGACCGAGGAUAUACAAUAAAACAACAAACACCUCGUGUCAGAACAUGAGGAUCACCCAUGUAGAAGGCGGCAGGUCUA”, the “apparent Kd” value [3] is reported as 0.0486 µM and the “apparent Kd” value [4] is reported as 0.127 µM.
With “AGGUGACAUGAGGAUCACCCAUGUCAGGAUAUAUACACUGCCGGCGUGACGCCGGCAGAUAGAAGGGACAAAAU” the “apparent Kd” value [3] was 0.0159 µM and the “apparent Kd” value [4] was 0.0184 µM.
For “GUCAGCUCGUGAGGAUAUACACCACUGCUUCGGCAGUGUAUUAAGAUCACAUGAGGAUCACCCAUGUAGAAGGCACGAGCUGAU”, the “apparent Kd” value [3] was 0.0145 µM and the “apparent Kd” value [4] was 0.255 µM.
In the case of “UCUAUGUAGAUUCGUCAAUACAGUUAGGAUAUGAGAUACAUGAGGAUCACCCAUGUGCAUGUGGAUUAGAAGGAACAAUUAACU”, the “apparent Kd” value [3] is reported as 0.0934 µM and the “apparent Kd” value [4] is reported as 0.0698 µM.
With “AAUUAAUUGUAGAAGGUACUUAAUUAUGAUAUGUAAGGAUAUACGAUAUUAUAACGACAUGUAUGACAUGAGGAUCACCCAUGU” the “apparent Kd” value [1] was 0.0112 µM and the “apparent Kd” value [2] was 0.0084 µM.
For “ACGACGAAAGUCGAACGAUGUAGCAGAAGGACAUGAGGAUCACCCAUGUAAAAUGUAACAGCCAUGUAGGAUAUGCUACAUCGA”, the “apparent Kd” value [3] was 0.0313 µM and the “apparent Kd” value [4] was 0.238 µM.
For “AAUAUGUUGCAGAAGGUUAUUUUUAUAACGAUCCAUUUGACAUGAGGAUCACCCAUGUAAUUGAUGAAGGAUAUGCAAUAUAUU”, the “apparent Kd” value [3] was 0.00642 µM and the “apparent Kd” value [4] was 0.00718 µM.
“UCAGGCUUCGAGAAGGACAUGAGGAUCACCCAUGUGCGUGUGAAGCAGCCGUGAGGCUGCAUCAUGUAGGAUAUCGGAGUCUGC” was tested, and the “apparent Kd” value [3] was 0.082 µM and the “apparent Kd” value [4] was 0.418 µM.
With “GAAUUCGCAUGAGGAUAUGCACUCAUUUCAUGUGCAGAAGGUAUAACAUUAGACAUGAGGAUCACCCAUGUAUUGGUCAGUAAC” the “apparent Kd” value [1] was 0.015 µM and the “apparent Kd” value [2] was 0.0134 µM.
For “GCCAGUUAUGUAGGAUAUGCGAGGCGAGCCUGAGCAGAAGGACAUGAGGAUCACCCAUGUAUUGCGGUUUAUGUUCAGAUCGCU”, the “apparent Kd” value [3] was 0.0159 µM and the “apparent Kd” value [4] was 0.0182 µM.
For “UAGGGAGGAGGGAGGGAGACAUGAGGAUCACCCAUGUAAUGUCAGGAUAUUCUCAUAUUAUAUUAGGAGAAGGGAUACAUAUCU”, the “apparent Kd” value [3] was 0.0497 µM and the “apparent Kd” value [4] was 0.0247 µM.
For “CUUGUGUAAGGAUAUCGAGUAGAACGCUCGAGUUCUGAGCUCGAGAAGGUACAUGAGGAUCACCCAUGUUAAAA”, the “apparent Kd” value [3] was 0.0401 µM and the “apparent Kd” value [4] was 0.0662 µM.
“GUCGUGUUAGGAUAUGGCAACGGCUACGAAAGUAGUUGUUGUUAGAAGGAACAUGAGGAUCACCCAUGUAUGAC” was tested, and the “apparent Kd” value [3] was 0.038 µM and the “apparent Kd” value [4] was 0.101 µM.
For “GGGCUGUCAGGAUAUGGGCCCGGGCCCGAAAGGGCCCGGGUUUAGAAGGGACAUGAGGAUCACCCAUGUGGCCC”, the “apparent Kd” value [3] was 0.0325 µM and the “apparent Kd” value [4] was 0.0372 µM.
For “UUUUGGUCAGGAUAUUGUUAGUUUAGUUGUUUGUAUUAGUUCGAGAAGGGACAUGAGGAUCACCCAUGUGGUUU”, the “apparent Kd” value [3] was 0.0718 µM and the “apparent Kd” value [4] was 0.0589 µM.
For “UUUUACGGAGGAUAUACAUUUUUUUUAUUAUCCUCAUUAUUACAUGAGGAUCACCCAUGUAGAAGGCCGAUUUU”, the “apparent Kd” value [3] was 0.0426 µM and the “apparent Kd” value [4] was 0.173 µM.
With “GUGUGUUGCGGGCAGGAUAUGUAUUUGAGUACAUGAGGAUCACCCAUGUGCGCCUGUUUCAGGCGACAGAAGGGCCUAUCGCGAC” the “apparent Kd” value [1] was 0.159 µM and the “apparent Kd” value [2] was 0.0309 µM.
With “GUAUCGUGAGGAUAUCCAAUAUAUGACAUGAGGAUCACCCAUGUUUCCACUCGUACCUCCGGAGAAGGCACAGUUU” the “apparent Kd” value [3] was 0.0322 µM and the “apparent Kd” value [4] was 0.0279 µM.
With “GUCAGCUCGUGAGGAUAUACAACACUGCUUCGGCAGUGUAUUAAGACCACAUGAGGAUCACCCAUGUAGAAGGCACGAGCUGAU” the “apparent Kd” value [3] was 0.00518 µM and the “apparent Kd” value [4] was 0.0143 µM.
For “CCCAGUUAGGAAGGAUAUUGUACAUGAGGAUCACCCAUGUAAUAAAUGAGGAUCUCGGAUGUAUACAAGAAGGUCCGGAUAGGC”, the “apparent Kd” value [3] was 0.0716 µM and the “apparent Kd” value [4] was 0.136 µM.
For “UGUGCGUAUGUGAGGAUAUGCUGGUCCUUGGAUCAGCAGAAGGCACAUGAGGAUCACCCAUGUGGUGUCGUACC”, the “apparent Kd” value [3] was 0.314 µM and the “apparent Kd” value [4] was 0.048 µM.
“CGUGACUCAGGAUAUCUAUUAUGUCACAUGAGGAUCACCCAUGUCCAGCGAAAGCUGGAGGGAGAAGGGAGUCACG” was tested, and the “apparent Kd” value [3] was 0.0979 µM and the “apparent Kd” value [4] was 0.0349 µM.
“UAUAUAUAGUAAGGAUAUGUAUAUAUUUCAUAAACAGAAGGUACUGACAUGAGGAUCACCCAUGUUUUAGUGUGGGCAUGUAGA” was tested, and the “apparent Kd” value [3] was 0.0601 µM and the “apparent Kd” value [4] was 0.0838 µM.
In the case of “UUCGUGUGACAGAAGGGUCUUUCGGGCUGGGAGGCAGGAUAUGUGACAUGAGGAUCACCCAUGUUGGUAUCGUCUGUGUGUACG”, the “apparent Kd” value [3] is reported as 0.00615 µM and the “apparent Kd” value [4] is reported as 0.0128 µM.
“AGAUGACAUGUAGGAUAUCGAGGCCUGAGGCCUCGAGAAGGACAUGAGGAUCACCCAUGUUUGCCGAGCAUGGAAUCCCGCACU” was tested, and the “apparent Kd” value [3] was 0.0291 µM and the “apparent Kd” value [4] was 0.205 µM.
With “GGAUAGGACAGAGGAUAUACGUGCUAGAGAUACCAGCAAAAUUUCCUCACAUGAGGAUCACCCAUGUAGAAGGCUGUCCUAUCG” the “apparent Kd” value [3] was 0.0319 µM and the “apparent Kd” value [4] was 0.558 µM.
In the case of “UUAUGCUGAGAGAAGGUUCAAACUACAUAUUGCGCACAUGAGGAUCACCCAUGUUGGUGAAUAAGAAAGGAUAUUUUACUGUAU”, the “apparent Kd” value [3] is reported as 0.0632 µM and the “apparent Kd” value [4] is reported as 0.0431 µM.
In the case of “UAUUUUAACUAAGGAUAUCUAUAUUAAUUUGAAACAUGAGGAUCACCCAUGUUCAUGGGUUUAUAAGAGAAGGUAGAUGAAUAA”, the “apparent Kd” value [1] is reported as 0.0487 µM and the “apparent Kd” value [2] is reported as 0.0207 µM.
“UUUAUUAAACAAGGAUAUCAUUUGUGUACAAGUUUUACAUGAGGAUCACCCAUGUUAAAUGGUUUUGAGAAGGUGUUUAGAAUU” was tested, and the “apparent Kd” value [1] was 0.0342 µM and the “apparent Kd” value [2] was 0.0252 µM.
For “CAGCCCUGAGGAUAUCCACCCUCGUACAUGAGGAUCACCCAUGUUUCCCUCUGGGCUUUCGGAGAAGGCAGGUAUC”, the “apparent Kd” value [3] was 0.0786 µM and the “apparent Kd” value [4] was 0.0773 µM.
